System: A2780
Test: Antiproliferative activity against human A2780 cells
Format: functional, cell-based
In short: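 Growth inhibition of the drug-sensitive human ovarian cancer line A2780, measured at Virginia Polytechnic Institute and State University. IC50 is the concentration that inhibited 50% of cell growth. Actinomycin D was the positive control.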

C[C@H]1O[C@@H](O[C@H]2CC[C@@]3(C=O)[C@@H](CC[C@@H]4[C@@H]3CC[C@]3(C)[C@@H](C5=CC(=O)OC5)CC[C@]43O)C2)C[C@H](O)[C@H]1O
IC50: 0.15 µM

CO[C@H]1[C@@H](O)[C@H](O[C@H]2CC[C@@]3(C)[C@@H](CC[C@@H]4[C@@H]3CC[C@]3(C)[C@@H](C5=CC(=O)OC5)CC[C@]43O)C2)O[C@@H](C)[C@@H]1O[C@@H]1O[C@H](CO)[C@@H](O)[C@H](O)[C@H]1O
IC50: 0.15 µM

C[C@H]1[C@@H](O[C@H]2CC[C@@]3(C)[C@@H](CC[C@@H]4[C@@H]3CC[C@]3(C)[C@@H](C5=CC(=O)OC5)CC[C@]43O)C2)O[C@@H](C)[C@@H](O)[C@H]1O
IC50: 0.15 µM

CO[C@H]1C[C@H](O[C@H]2CC[C@@]3(C=O)[C@@H](CC[C@@H]4[C@@H]3CC[C@]3(C)[C@H](C5=CC(=O)OC5)CC[C@]43O)C2)O[C@H](C)[C@@H]1O
IC50: 3.7 µM

CO[C@@H]1[C@@H](O)[C@H](O[C@H]2CC[C@@]3(C=O)[C@@H](CC[C@@H]4[C@@H]3CC[C@]3(C)[C@@H](C5=CC(=O)OC5)CC[C@]43O)C2)O[C@H](C)[C@@H]1O[C@@H]1O[C@H](CO)[C@@H](O)[C@H](O)[C@H]1O [BOIVINIDE A]
IC50: 0.17 µM

CO[C@H]1C[C@H](O[C@H]2CC[C@@]3(C=O)[C@@H](CC[C@@H]4[C@@H]3CC[C@]3(C)[C@@H](C5=CC(=O)OC5)CC[C@]43O)C2)O[C@H](C)[C@@H]1O[C@@H]1O[C@H](CO)[C@@H](O)[C@H](O)[C@H]1O [BOIVINIDE B]
IC50: 0.66 µM

CO[C@H]1C[C@H](O[C@H]2CC[C@@]3(C=O)[C@@H](CC[C@@H]4[C@@H]3CC[C@]3(C)[C@H](C5=CC(=O)OC5)CC[C@]43O)C2)O[C@H](C)[C@@H]1O[C@@H]1O[C@H](CO)[C@@H](O)[C@H](O)[C@H]1O [BOIVINIDE C]
IC50: 2.9 µM

C[C@H]1O[C@@H](O[C@H]2CC[C@@]3(C=O)[C@@H](CC[C@@H]4[C@@H]3CC[C@]3(C)[C@@H](C5=CC(=O)OC5)CC[C@]43O)C2)C[C@H](O)[C@H]1O[C@@H]1O[C@H](CO)[C@@H](O)[C@H](O)[C@H]1O [BOIVINIDE D]
IC50: 0.29 µM

CO[C@H]1[C@@H](O[C@@H]2O[C@H](CO)[C@@H](O)[C@H](O)[C@H]2O)[C@@H](C)O[C@@H](O[C@H]2CC[C@@]3(C=O)[C@@H](CC[C@@H]4[C@@H]3CC[C@]3(C)[C@@H](C5=CC(=O)OC5)CC[C@]43O)C2)[C@@H]1OC(C)=O [BOIVINIDE F]
IC50: 0.54 µM

— ChEMBL document CHEMBL1141348, “Cytotoxic cardenolide glycosides of Roupellina (Strophanthus) boivinii from the Madagascar rainforest” (J Nat Prod, 2007)
